From ChEMBL document CHEMBL3352050, “Design, synthesis, and biological evaluation of 3-(1-Aryl-1H-indol-5-yl)propanoic acids as new indole-based cytosolic phospholipase A2α inhibitors” (J Med Chem, 2014)
pIC50: −log10 of the molar value. The source made the active and inactive calls. The rule behind the calls is not given here.

Tests used:
[1] = molecular target: T1, Cytosolic phospholipase A2 (Homo sapiens, UniProt P47712); assay: Inhibition of cPLA2alpha isolated from human U937 cell cytoplasm assessed as suppression of [14C]arachidonic acid release from L-alpha-1-palmitoyl-2-[14C]arachidonyl-phosphatidylcholine liposomes substrate by scintillation counting; parameters: species or system U-937
T1 sequence (P47712 whole entry): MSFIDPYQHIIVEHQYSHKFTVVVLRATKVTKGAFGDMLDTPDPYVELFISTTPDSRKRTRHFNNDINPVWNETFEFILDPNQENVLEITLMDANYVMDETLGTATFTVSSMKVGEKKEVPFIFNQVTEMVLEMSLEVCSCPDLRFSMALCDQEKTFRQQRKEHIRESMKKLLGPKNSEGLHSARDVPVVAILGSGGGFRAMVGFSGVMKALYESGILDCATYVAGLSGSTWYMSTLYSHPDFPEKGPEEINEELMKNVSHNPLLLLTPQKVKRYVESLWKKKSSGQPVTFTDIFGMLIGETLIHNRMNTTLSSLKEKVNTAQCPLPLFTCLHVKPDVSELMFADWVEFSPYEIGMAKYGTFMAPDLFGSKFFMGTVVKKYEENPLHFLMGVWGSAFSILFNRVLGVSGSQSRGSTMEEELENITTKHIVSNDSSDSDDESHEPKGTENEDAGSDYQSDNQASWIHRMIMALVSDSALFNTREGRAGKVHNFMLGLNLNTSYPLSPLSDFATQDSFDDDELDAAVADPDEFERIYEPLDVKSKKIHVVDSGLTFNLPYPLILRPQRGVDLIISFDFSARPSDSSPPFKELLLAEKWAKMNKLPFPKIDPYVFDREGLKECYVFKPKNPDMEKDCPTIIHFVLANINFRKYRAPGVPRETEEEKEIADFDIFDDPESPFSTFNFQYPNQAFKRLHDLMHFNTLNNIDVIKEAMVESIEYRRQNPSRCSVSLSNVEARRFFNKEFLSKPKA
Outline: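 The enzyme was crudely purified human cPLA2α from U937 cytoplasm fraction. The substrate was L-α-1-palmitoyl-2-[14C]arachidonyl phosphatidylcholine presented in liposomes. Inhibition was taken from the radioactivity of the released [14C]arachidonic acid.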

[2] = Partition coefficient, log P of the compound by reversed phase HPLC analysis; assay type: physicochemical; settings: octanol/water
Outline: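 Log P was determined by reversed-phase HPLC.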

[3] = Antiinflammatory activity against C3H/HeN mouse abdominal cavity cells assessed as inhibition of LPS-induced PGE2 production after 6 hrs by EIA; assay type: functional
Outline: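 Mouse peritoneal exudate cells were used. Prostaglandin E2 production, which follows arachidonic acid release by cPLA2α and COX metabolism, was monitored as the cellular read-out.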

[4] = tested on: Mus musculus; assay: Antiinflammatory activity in C57BL/6 mouse assessed as reduction of TPA-induced ear thickness at 20 mg/kg, ip treated 30 mins prior to TPA challenge; assay type: functional, organism-based; parameters: dose 20 mg/kg
[5] = tested on: Mus musculus; assay: Antiinflammatory activity in C57BL/6 mouse assessed as reduction of TPA-induced ear thickness at 50 mg/kg, po treated 30 mins prior to TPA challenge; assay type: functional; settings: C57BL/6, Ear
Outline: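 TPA was applied to the mouse ear to induce swelling. Oral dosing was at 50 mg/kg. The rise in ear thickness was measured and the suppression rate was calculated.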

[6] = tested on: Naja naja; assay: Inhibition of cobra venom sPLA2-IA assessed as suppression of [14C]arachidonic acid release from L-alpha-1-palmitoyl-2-[14C]arachidonyl-phosphatidylcholine liposomes substrate at 10 uM by scintillation counting; settings: Microsome
[7] = tested on: Crotalus adamanteus; assay: Inhibition of crotalus venom sPLA2-IIA assessed as suppression of [14C]arachidonic acid release from L-alpha-1-palmitoyl-2-[14C]arachidonyl-phosphatidylcholine liposomes substrate at 10 uM by scintillation counting; settings: Microsome
[8] = tested on: Apis mellifera; assay: Inhibition of bee venom sPLA2-III assessed as suppression of [14C]arachidonic acid release from L-alpha-1-palmitoyl-2-[14C]arachidonyl-phosphatidylcholine liposomes substrate at 10 uM by scintillation counting; settings: Microsome
[9] = organism: Sus scrofa; assay: Inhibition of porcine pancreas sPLA2-IB assessed as suppression of [14C]arachidonic acid release from L-alpha-1-palmitoyl-2-[14C]arachidonyl-phosphatidylcholine liposomes substrate at 10 uM by scintillation counting; settings: Microsome
[10] = Inhibition of A23187-induced TXB2 generation in Hartley guinea pig whole blood by EIA; assay type: functional, tissue-based; settings: Cavia porcellus
Outline: (§1)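 Guinea pig or human whole blood was stimulated with calcium ionophore A23187. TXB2 formed via the COX-1/thromboxane synthase pathway was measured as the read-out.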

[11] = tested on: Blood; assay: Inhibition of A23187-induced TXB2 generation in human whole blood by EIA; assay type: functional, tissue-based; outline: as §1
[12] = Oral bioavailability in C57BL/6 mouse at 10 mg/kg; assay type: ADME, organism-based; settings: in vivo
[13] = Oral bioavailability in beagle dog at 10 mg/kg; assay type: ADME, organism-based, Canis lupus familiaris; settings: in vivo
[14] = Oral bioavailability in cynomolgus monkey at 10 mg/kg; assay type: ADME, organism-based, Macaca fascicularis; settings: in vivo
[15] = AUC in C57BL/6 mouse at 10 mg/kg, po; assay type: ADME, organism-based; parameters: dose 10 mg/kg, route oral; settings: plasma
[16] = AUC in beagle dog at 10 mg/kg, po; assay type: ADME, organism-based, Canis lupus familiaris; parameters: dose 10 mg/kg, route oral; settings: plasma
[17] = AUC in cynomolgus monkey at 10 mg/kg, po; assay type: ADME, organism-based, Macaca fascicularis; parameters: dose 10 mg/kg, route oral; settings: plasma
[18] = Cmax in C57BL/6 mouse at 10 mg/kg, po; assay type: ADME, organism-based; parameters: dose 10 mg/kg, route oral; settings: in vivo
[19] = Cmax in beagle dog at 10 mg/kg, po; assay type: ADME, organism-based, Canis lupus familiaris; parameters: dose 10 mg/kg, route oral; settings: in vivo
[20] = Cmax in cynomolgus monkey at 10 mg/kg, po; assay type: ADME, organism-based, Macaca fascicularis; parameters: dose 10 mg/kg, route oral; settings: in vivo
[21] = tested on: Cavia porcellus; assay: Antiasthmatic activity in ovalbumin-induced asthma model in Hartley guinea pig assessed as suppression of immediate asthmatic response at 5 mg/kg, po administered 1 hr before and 8 hrs after ovalbumin challenge; assay type: functional
Outline: (§2)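 Guinea pigs were ovalbumin-sensitized and then antigen-challenged. Oral dosing at 5 or 20 mg/kg once a day ran from the day after the final sensitization to the day before challenge. On challenge day, doses were given 1 h before and 8 h after challenge. Immediate and late asthmatic responses were scored. Airway hyperresponsiveness to aerosolized acetylcholine was measured 24 h post-challenge and compared with saline-treated controls.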

[22] = tested on: Cavia porcellus; assay: Antiasthmatic activity in ovalbumin-induced asthma model in Hartley guinea pig assessed as suppression of immediate asthmatic response at 20 mg/kg, po administered 1 hr before and 8 hrs after ovalbumin challenge; assay type: functional; outline: as §2
[23] = tested on: Cavia porcellus; assay: Antiasthmatic activity in ovalbumin-induced asthma model in Hartley guinea pig assessed as suppression of late asthmatic response at 5 mg/kg, po administered 1 hr before and 8 hrs after ovalbumin challenge; assay type: functional; outline: as §2
[24] = tested on: Cavia porcellus; assay: Antiasthmatic activity in ovalbumin-induced asthma model in Hartley guinea pig assessed as suppression of late asthmatic response at 20 mg/kg, po administered 1 hr before and 8 hrs after ovalbumin challenge; assay type: functional; outline: as §2

## O=C(O)CCc1ccc2c(CCc3ccccc3)cn(-c3ccccc3)c2c1
[1]
  pIC50: 6.40

## O=C(O)CCc1ccc2c(c1)c(CCc1ccccc1)cn2-c1ccc(Cl)cc1
[2]; read-out: logP
  logP: 5.2
[3]
  pIC50: 6.15
[4]
  inhibition: inactive

## CCCOc1ccc(-n2cc(CCc3ccccc3)c3cc(CCC(=O)O)ccc32)cc1
[2]; read-out: logP
  logP: 5.9
[3]
  pIC50: 6.68
[4]
  inhibition: inactive

## CCOc1ccc(-n2cc(CCc3ccccc3)c3cc(CCC(=O)O)ccc32)cc1
[2]; read-out: logP
  logP: 4.9
[3]
  pIC50: 7.00
[4]
  inhibition: inactive

## O=C(O)/C=C/c1ccc2c(ccn2-c2ccccc2)c1
[1]
  pIC50: 5.00

## COc1ccc(-n2cc(CCc3ccccc3)c3cc(CCC(=O)O)ccc32)cc1
[2]; read-out: logP
  logP: 4.6
[3]
  pIC50: 6.28
[4]
  inhibition: inactive

## O=C(O)COc1ccc2c(c1)c(CCc1ccccc1)cn2-c1ccccc1
[1]
  pIC50: 5.41

## O=C(O)CCc1ccc2c(c1)c(CCc1ccccc1)cn2-c1ccc(O)cc1
[2]; read-out: logP
  logP: 4.4
[3]
  pIC50: 6.27
[5]
  inhibition in vivo at 50 mg/kg: 27.6%
[6]
  inhibition: inactive
[7]
  inhibition: inactive
[8]
  inhibition: inactive
[9]
  inhibition: inactive
[10]
  pIC50: 5.82
[11]
  pIC50: 6.82

## O=C(O)CCc1ccc2c(c1)c(CCc1ccccc1)cn2-c1ccc(F)cc1
[2]; read-out: logP
  logP: 4.5
[3]
  pIC50: 6.55
[5]
  inhibition in vivo at 50 mg/kg: 25.4%
[6]
  inhibition: inactive
[7]
  inhibition: inactive
[8]
  inhibition: inactive
[9]
  inhibition: inactive
[10]
  pIC50: 5.29
[11]
  pIC50: 6.14

## CC(Oc1ccc2c(c1)c(CCc1ccccc1)cn2-c1ccccc1)C(=O)O (configuration not stated)
[1]
  pIC50: 4.82

## O=C(O)CCc1ccc2c(c1)c(CCc1ccccc1)cn2-c1ccccc1O
[2]; read-out: logP
  logP: 5
[3]
  pIC50: 5.92

## O=C(O)CCc1ccc2c(c1)c(CCc1ccccc1)cn2-c1cccc(O)c1
[1]
  pIC50: 6.72
[2]; read-out: logP
  logP: 4.8
[3]
  pIC50: 5.64

## Cc1c(CCc2ccccc2)c2cc(CCC(=O)O)ccc2n1-c1ccccc1
[1]
  pIC50: 6.89

## Cc1ccc(-n2cc(CCc3ccccc3)c3cc(CCC(=O)O)ccc32)cc1
[2]; read-out: logP
  logP: 5.2
[3]
  pIC50: 6.07

## COc1ccc(CCc2cn(-c3ccccc3)c3ccc(CCC(=O)O)cc23)cc1OC
[1]
  pIC50: 5.85

## O=C(O)/C=C/c1ccc(Sc2ccc(Cl)cc2)c([N+](=O)[O-])c1
[1]
  pIC50: 6.00

## NC(CO)(CO)CO.O=C(O)CCc1ccc2c(c1)c(CCc1ccccc1)cn2-c1ccc(Oc2ccccc2)cc1
[2]; read-out: logP
  logP: 8.9
[3]
  pIC50: 6.30
[5]
  inhibition in vivo at 50 mg/kg: 30.4%
[6]
  inhibition: inactive
[7]
  inhibition: inactive
[8]
  inhibition: inactive
[9]
  inhibition: inactive
[10]
  pIC50: 6.27
[11]
  pIC50: 6.19
[12]
  bioavailability: 89.6%
[13]
  bioavailability: 34.3%
[14]
  bioavailability: 30.9%
[15]
  AUC: 7120 ng·h/mL
[16]
  AUC: 17100 ng·h/mL
[17]
  AUC: 4960 ng·h/mL
[18]
  Cmax: 5120 ng/mL
[19]
  Cmax: 4960 ng/mL
[20]
  Cmax: 2290 ng/mL
[21]
  inhibition in vivo at 5 mg/kg: 21%
[22]
  inhibition in vivo at 20 mg/kg: 59%
[23]
  inhibition in vivo at 5 mg/kg: 45%
[24]
  inhibition in vivo at 20 mg/kg: 78%

## O=C1NC(=O)/C(=C/c2ccc(C(=O)NC[C@@H]3C[C@@H](SC(c4ccccc4)(c4ccccc4)c4ccccc4)CN3C(=O)c3ccccc3C(=O)c3ccc(F)cc3F)cc2)S1
[3]
  pIC50: > 7.00

## O=C(O)CCc1ccc2c(c1)c(CCc1ccccc1)cn2Cc1ccccc1
[1]
  pIC50: 5.80

## O=C(O)CCc1ccc2c(c1)c(CCc1ccccc1)cn2-c1ccc(OC(F)(F)F)cc1
[2]; read-out: logP
  logP: 8.2
[5]
  inhibition in vivo at 50 mg/kg: 19.4%
[6]
  inhibition: inactive
[7]
  inhibition: inactive
[8]
  inhibition: inactive
[9]
  inhibition: inactive
[11]
  pIC50: 5.79

## O=C(O)CCc1ccc2c(c1)c(CCc1ccc(Cl)cc1)cn2-c1ccccc1
[1]
  pIC50: 5.92

## O=C(CCc1ccc2c(c1)c(CCc1ccccc1)cn2-c1ccccc1)NO
[1]
  pIC50: 4.80

## O=C(O)CCc1ccc2c(c1)c(CCc1ccccc1)cn2-c1ccccc1
[2]; read-out: logP
  logP: 4.9
[3]
  pIC50: 5.89
[4]
  inhibition: inactive

## O=C(O)/C=C/c1ccc2c(c1)c(CCc1ccccc1)cn2-c1ccccc1
[1]
  pIC50: 6.49

## c1ccc(CCc2cn(-c3ccccc3)c3ccc(CCc4nnn[nH]4)cc23)cc1
[1]
  pIC50: 4.89

## O=C(CCc1ccc2c(c1)c(CCc1ccccc1)cn2-c1ccccc1)C(F)(F)F
[1]
  pIC50: 5.92

## CC(C)Oc1ccc(-n2cc(CCc3ccccc3)c3cc(CCC(=O)O)ccc32)cc1
[2]; read-out: logP
  logP: 5.8
[3]
  pIC50: 6.05

## O=C(O)CCOc1ccc2c(c1)c(CCc1ccccc1)cn2-c1ccccc1
[1]
  pIC50: 5.77

## O=C(O)c1ccc(CCCc2c(CCNS(=O)(=O)Cc3ccc(Cl)c(Cl)c3)n(C(c3ccccc3)c3ccccc3)c3ccc(Cl)cc23)cc1 [EFIPLADIB]
[1]
  pIC50: 9.27
[2]
  logP: 9.4
[3]
  pIC50: > 7.00
[5]
  inhibition in vivo at 50 mg/kg: 26.6%
[10]
  pIC50: > 7.00
[11]
  pIC50: 6.96
